# Results gathered from unrelated publications.
# Lines come from different studies, so protocols differ.
# Target: Receptor tyrosine-protein kinase erbB-4 (ERBB4, Homo sapiens, UniProt Q15303)
SMILES,test,conditions,remaining binding [%]
F[C@@H]1CCN(c2nccc(-c3cnn4ncccc34)n2)C1,binding,1 µM,82
Nc1ncc2c(n1)-c1c([nH]c3ccc(C#CC4CC4)cc13)CCCC2,"binding, competition with immobilised ligand",1 µM,100
C[C@H](NC(=O)c1cnc2n1[C@](C)(Cc1ccc(C#N)cc1)C(=O)N2c1cc(Cl)c(F)c(Cl)c1)C(=O)NC1(c2ccccn2)CC1,"cell-free assay, competition with immobilised ligand",1 µM,100
N#Cc1ccccc1CSc1nnc2c(n1)[nH]c1ccccc12,"binding, competition with immobilised ligand",10 µM,74
CCN1CCN(Cc2ccc(C(=O)Nc3ccc(C)c(Oc4ccc5c(c4)CC(=O)N5)c3)cc2C(F)(F)F)CC1,"binding, competition with immobilised ligand",1 µM,100
CN(C)c1nccc(-c2cnn3ncccc23)n1,binding,1 µM,81
COc1cc(-c2cn(C3CCc4c(F)cccc4N(CC(F)(F)F)C3=O)nn2)ccc1-n1cnc(C)c1 (stereo not shown),"cell-free assay, competition with immobilised ligand",1 µM,100
C=CC(=O)N1CCC(C(=O)NCC(=O)N2CCN(c3nc(-c4cnc(N)nc4C(F)F)nc(N4CCOCC4)n3)CC2)CC1,"binding, competition with immobilised ligand",1 µM,100
CCCCN(CCCC)C(=O)CN1C[C@@H](c2cc(OC)c3c(c2)OCO3)[C@H](C(=O)O)[C@H]1CC(C)(C)CCC,"cell-free assay, competition with immobilised ligand",1 µM,95
Cc1cnc(Nc2ccc(C(=O)N3CCC(N4CCCC4)CC3)cc2)nc1-c1cc2ccccc2s1,"binding, competition with immobilised ligand",1 µM,84
O=C(NCC1CCOCC1)c1n[nH]cc1NC(=O)c1c(F)cccc1F,"binding, competition with immobilised ligand",1 µM,100
CNC(=O)[C@@H]1CC[C@@H](n2c(-c3ccc4cnccc4c3)nc3ccc(C(=O)NCc4cccc(C(N)=O)c4)cc32)C1,"binding, competition with immobilised ligand",1 µM,100
O=C(c1ccc(Nc2ncc(Cl)c(-c3cc4ccccc4s3)n2)cc1)N1CCC(N2CCCC2)CC1,"binding, competition with immobilised ligand",1 µM,98
N[C@H]1CCN(c2nccc(-c3cnn4ncccc34)n2)C1,binding,1 µM,84
C[C@@H](c1ccc(-n2cnc3c(N)ncnc32)cc1)N1CCc2nn(C)c(Cc3ccccc3)c2C1=O,"binding, competition with immobilised ligand",0.1 µM,73
N#CC1(c2ccccn2)CCN(Cc2cc(C(=O)N3CCCC3)c(=O)n3ccccc23)CC1,"cell-free assay, competition with immobilised ligand",1 µM,85
C[C@H]1CCN(c2nccc(-c3cnn4ncccc34)n2)C1,binding,1 µM,81
Nc1c(C(=O)NCc2ccc(C(=O)NCCCC3CCCCC3)cc2)cnn1-c1ccccc1,"cell-free assay, competition with immobilised ligand",0.1 µM,89
CC1CCCN1c1nccc(-c2cnn3ncccc23)n1 (stereo not shown),binding,1 µM,98
O=C(NCCCN1CCOCC1)c1ccc(Nc2nccc(-c3cc4ccccc4s3)n2)cc1,"binding, competition with immobilised ligand",1 µM,86
COc1ccc2c(c1)O[C@H](c1ccc(OC)c(OC)c1)C[C@@H]2NC(=O)C1(c2ccc3c(c2)OC(F)(F)O3)CC1,"cell-free assay, competition with immobilised ligand",1 µM,94
CN(CCCC(F)(F)F)c1nccc(-c2cnn3ncccc23)n1,binding,1 µM,72
